Experimental data gathered from unrelated publications.
Protocols differ between the studies behind these lines.
Target: Dual specificity protein kinase CLK2 (CLK2, Homo sapiens, UniProt P49760)
Technique: competition with immobilised ligand

| SMILES | test | conditions | remaining binding [%] |
| --- | --- | --- | --- |
| C[C@@]1(Cc2ccc(C#N)cc2)C(=O)N(c2cc(Cl)cc(Cl)c2)c2ncc(C(=O)NC3(c4nc(C5CCC5)no4)CC3)n21 | cell-free assay | 1 µM | 100 |
| C=CC(=O)N1CCC(C(=O)NCC(=O)N2CCN(c3nc(-c4cnc(N)nc4C(F)F)nc(N4CCOCC4)n3)CC2)CC1 | binding | 1 µM | 91 |
| Nc1c(C(=O)NCc2ccc(C(=O)NCCCC3CCCCC3)cc2)cnn1-c1ccccc1 | cell-free assay | 0.1 µM | 100 |
| Cc1cnc(Nc2ccc(C(=O)N3CCC(N4CCCC4)CC3)cc2)nc1-c1cc2ccccc2s1 | binding | 1 µM | 8.8 |
| c1cncc(-c2cccc(Nc3nccc(NC4CCCCC4)n3)c2)c1 | binding | 10 µM | 15 |
| Nc1ncc2c(n1)-c1c([nH]c3ccc(C#CC4CC4)cc13)CCCC2 | binding | 1 µM | 96 |
| C[C@H](NC(=O)c1cnc2n1[C@](C)(Cc1ccc(C#N)cc1)C(=O)N2c1cc(Cl)c(F)c(Cl)c1)C(=O)NC1(c2ccccn2)CC1 | cell-free assay | 1 µM | 97 |
| CN(CCCC(F)(F)F)c1nccc(-c2cnn3ncccc23)n1 | binding | 1 µM | 47 |
| C[C@@H](c1ccc(-n2cnc3c(N)ncnc32)cc1)N1CCc2nn(C)c(Cc3ccccc3)c2C1=O | binding | 0.1 µM | 79 |
| O=C(NCCCN1CCOCC1)c1ccc(Nc2ncc(Cl)c(-c3ccc(Cl)s3)n2)cc1 | binding | 1 µM | 5.7 |
| CCOC(=O)c1cc2cc(-c3cc(C(=O)NCc4ccc(C(=O)O)cc4)nn3C)ccc2[nH]1 | cell-free assay | 0.1 µM | 96 |
| O=C(NCCCN1CCOCC1)c1ccc(Nc2nccc(-c3cc4ccccc4s3)n2)cc1 | binding | 1 µM | 28 |
| COc1cnc(Nc2cccc(S(N)(=O)=O)c2)nc1N1CCN(c2ccccc2)CC1 | binding | 1 µM | 99 |
| O=C(Nc1c[nH]nc1C(=O)NC1CCNCC1)c1cc(F)cc(F)c1 | binding | 1 µM | 100 |
